Source: PubChem BioAssay
PGC1a Ac signal – compounds raising PGC1a acetylation signal, primary screen, PGC1a modulator project, cell-based, U2OS, AlphaScreen, signal-increasing mode. AID 651723, 2012. activation, % at 15.6 µM. overnight. actives 0.21% (n = 350,000);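 active = every replicate reaching activation of at least 50%, whatever the mean replicate activation; inconclusive = replicates that disagree or another doubt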;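 note: hits raise the AlphaScreen acetylation signal above neutral controls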
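System: flag-PGC1a/GCN5 U2OS cells / Input: 7000 cells/well / Compound: single test concentration per compound / Incubation: overnight compound treatment, 37 °C / Technique: AlphaScreen on lysates with anti-acetyl-lysine antibody, acceptor and donor beads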
G6PC hep suppr – suppressors of forskolin-stimulated G6PC mRNA, dose response, PGC-1a acetylation activator project, cell-based, hepatocytes, RT-qPCR, cherry-picked samples; shares compounds with PGC1a Ac signal; primary mouse hepatocytes; G6PC suppression (normalized activity, % of positive control; higher = more suppression), % at 26 µM; 240 tested, under 10 active; AID 743463, 2014;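 active = dose curves showing G6PC suppression whose half-maximal dose is at most twice the top valid dose; inconclusive = flat curves with moderate negative activity, or unreliable fits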;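 note: G6PC expression relative to GAPDH housekeeping gene as delta delta Ct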
Hep PCK1 suppr – suppression of PCK1 mRNA in primary hepatocytes, dose response, PGC-1a acetylation activator project, cell-based, primary mouse hepatocytes, RT-qPCR, cherry-pick; 230 tested, under 10 active; PCK1 expression decrease, unspecified at 26 µM; shares compounds with PGC1a Ac signal; AID 743465, 2014; forskolin-stimulated;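 active = compounds lowering PCK1 expression whose fitted half-maximal concentration is at most twice the top tested dose; inconclusive = flat fit with moderate opposite-direction effect, or poor fit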;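 note: higher delta delta Ct means lower PCK1 expression so positive values indicate hits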
PGC1a hep suppr – suppression of PGC-1a mRNA in primary hepatocytes, dose response, PGC-1a acetylation activator project, cell-based, primary mouse hepatocytes, RT-qPCR, cherry-pick; max activity (PGC-1a expression decrease), %; shares compounds with PGC1a Ac signal; PGC-1a mRNA qPCR, forskolin; top dose 26 µM; 240 tested, under 10 active; AID 743467, 2014;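 active = compound lowering PGC-1a expression with fitted half-maximal concentration at most twice its top tested dose; inconclusive = flat curve with moderate opposite-direction effect, or poor fit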
A number is an active result; n = inactive; u = inconclusive; x = not tested or not shown. Not all results are given here.

SMILES	PGC1a Ac signal	G6PC hep suppr	Hep PCK1 suppr	PGC1a hep suppr
C[C@@H]1CN([C@@H](C)CO)S(=O)(=O)c2ccc(C3=CCCCC3)cc2O[C@H]1CN(C)C	n	x	x	x
CC1=NN(c2ccc(C)c(C)c2)C(=O)/C1=C\C=C\c1ccc([N+](=O)[O-])o1	n	x	x	x
Cn1cccc1CC(=O)N/N=C/c1cc([N+](=O)[O-])ccc1Cl	n	x	x	x
N#Cc1cc2c(=O)n3ccccc3nc2n(Cc2cccnc2)c1=O	n	x	x	x
C[C@@H]1CN([C@H](C)CO)C(=O)c2cc(N(C)C)ccc2O[C@@H](C)CCCCO[C@H]1CN(C)C(=O)Nc1ccccc1	67	n	n	n
O=C(c1cccs1)N1CCN(c2nnc(-c3ccccc3)c3ccccc23)CC1	69.4	n	n	n
COc1ccc(OC)c(NC(=O)CSc2nnc(-c3cccnc3)s2)c1	85	n	n	n
COc1ccc(N(C(=O)c2snc(C(N)=O)c2N)C(C(=O)NC2CCCCC2)c2ccc(F)cc2)c(OC)c1 (stereo unspecified)	u	n	n	n
O=C(O)C1CCCN1S(=O)(=O)c1cc(Cl)ccc1Cl (stereo unspecified)	n	x	x	x
C[C@@H]1CN([C@@H](C)CO)C(=O)c2c(c3ccccc3n2C)-c2ccccc2CO[C@@H]1CN(C)C(=O)Nc1ccc(F)cc1	u	n	n	n
COc1ccc(S(=O)(=O)Nc2ccc3c(c2)C(=O)N([C@@H](C)CO)C[C@@H](C)[C@H](CN(C)S(=O)(=O)c2ccc(Cl)cc2)OCCCC[C@H](C)O3)cc1	n	n	n	n
COc1cc(NC(=O)c2cccs2)c(OC)cc1NC(=O)CCC(=O)Nc1ccc2ncccc2c1	366	n	u	u
CN(C)CCOc1ccc2c(c1)C(=O)C(=Cc1ncc([N+](=O)[O-])n1C)C2	n	x	x	x
COc1ccc(CC2C(=O)NC(C)C(=O)N(C)C3Cc4ccc(cc4)Oc4cc(ccc4O)CC(C(=O)NC(C)C(=O)NC(C)C(=O)N2C)N(C)C3=O)cc1 (stereo unspecified)	n	x	x	x
C[C@H]1CCCCO[C@@H](CN(C)C(=O)c2ccccc2)[C@@H](C)CN([C@@H](C)CO)C(=O)c2cc(NC(=O)Nc3ccc(F)cc3)ccc2O1	n	x	x	x
C[C@@H]1CN([C@H](C)CO)C(=O)c2c(c3ccccc3n2C)-c2ccccc2CO[C@@H]1CN(C)C(=O)Nc1cccc(C(F)(F)F)c1	67.9	n	n	n
C[C@@H]1CN([C@H](C)CO)C(=O)c2cc(N(C)C)ccc2O[C@@H](C)CCCCO[C@H]1CN(C)C(=O)Cc1ccccc1	119	n	n	n
O=C(Nc1nc2cc3c(cc2s1)OCCO3)c1ccncc1	n	x	x	x
COc1ccc(NC(=O)N[C@H]2CC[C@H](CCn3cc(-c4ccccc4F)nn3)O[C@@H]2CO)cc1	n	x	x	x
COc1ccc(OC)c(CNS(=O)(=O)c2cc(-c3cc(C)no3)ccc2OC)c1	n	x	x	x
O=C(NCc1ccco1)c1scc2c1OCCO2	n	x	x	x
CCn1cnc2cc(NCc3ccc(N(C)C)cc3)ccc21	n	n	x	u
COc1ccc(/C=N/Nc2nc3ccccc3[nH]2)c(OC)c1OC	n	x	x	x
O=C(COCc1cc(-c2ccc3c(c2)OCO3)on1)Nc1cccnc1	94.2	n	n	u
Clc1ccc(-c2csc(N3CCSCC3)n2)cc1	n	n	n	n
SMILES	PGC1a Ac signal	G6PC hep suppr	Hep PCK1 suppr	PGC1a hep suppr
CO[C@@H]1CN(C)C(=O)c2cc(NC(=O)c3ccc4c(c3)OCO4)ccc2OC[C@@H](C)N(CC2CC2)C[C@H]1C	n	x	x	x
O=C(Nc1cccn2ncnc12)C(Cl)Cl	n	x	x	x
CCOc1cc(/C=N/N=C(N)N)ccc1OCc1ccc(Cl)cc1	n	x	x	x
Cc1ccc(CN(CC(O)COc2cccc3[nH]cc(C)c23)C(C)(C)C)cc1 (stereo unspecified)	90	n	n	n
C/C(CC(=O)Nc1ccccc1Br)=N\NC(=O)C(=O)N1CCCC1	n	x	x	x
Cc1c(OCc2ccc(C(=O)O)cc2)ccc2c(-c3ccccc3)cc(=O)oc12	n	n	n	n
COc1ccc(N=C2S/C(=C\c3ccc(N4CCOCC4)o3)C(=O)N2CCc2c[nH]c3ccccc23)cc1	n	x	x	x
COc1ccc(Br)cc1CNc1ccccc1	n	n	n	n
CCNC(=O)C1(C)CCCN1Cc1ccccc1Cl (stereo unspecified)	n	x	n	n
Cn1c(C(C#N)C(=O)c2sc3ccccc3c2Cl)nc2ccccc21 (stereo unspecified)	n	x	x	x
CCCCS(=O)(=O)/C=C\C=C/S(=O)(=O)CCCC	n	x	x	x
CN(C)C(=O)C[C@H]1CC[C@@H](NC(=O)C2CCC2)[C@H](CO)O1	n	x	x	x
CCc1nnc(N/N=C/c2ccccc2Cl)n1N	n	x	x	x
C=C1C(=O)[C@]23C[C@H]1CCC2[C@]1(C)CCC[C@@](C)(C(=O)O)C1C[C@@H]3O (stereo partly specified)	n	x	x	x
COc1ccc(N(C(=O)c2snc(C(N)=O)c2N)C(C(=O)NC2CCCCC2)c2ccc(C)o2)cc1 (stereo unspecified)	62	n	n	n
Cc1ccc2c(CN(Cc3ccccc3)Cc3ccccc3)cc(=O)oc2c1	u	x	n	n
COC(=O)c1[nH]c2ccc(F)cc2c1NS(=O)(=O)c1ccc(OC)cc1OC	n	x	x	x
C[C@@H]1CN([C@@H](C)CO)C(=O)c2c(c3ccccc3n2C)-c2ccccc2CO[C@@H]1CN(C)C(=O)Nc1cccc(C(F)(F)F)c1	79.3	n	n	n
Nc1ncc([N+](=O)[O-])c(N2CCCCCC2)n1	n	x	x	x
CCOC(=O)C1CCCN(S(=O)(=O)c2ccc3c(c2)NC(=O)CO3)C1 (stereo unspecified)	92	n	x	u
Cc1noc(C)c1NC(=O)N(C)C[C@H]1OCCCC[C@@H](C)Oc2ccc(NC(=O)Cc3ccccc3)cc2C(=O)N([C@@H](C)CO)C[C@@H]1C	n	x	x	x
COc1ccc(NC(=O)N[C@@H]2C=C[C@@H](CC(=O)NCc3ccccn3)O[C@@H]2CO)cc1	n	x	x	x
COc1ccc2c(c1)C(C)=CC(C)(C)N2S(=O)(=O)c1ccc(Br)cc1	83.0	x	n	n
COc1ccc(Nc2nnc(-c3ccc(C(N)=O)cc3)c3ccccc23)cc1	89	n	n	n
CCCCn1c(CN(Cc2ccccc2)Cc2ccccc2)nc2c1c(=O)n(C)c(=O)n2C	u	n	n	n
SMILES	PGC1a Ac signal	G6PC hep suppr	Hep PCK1 suppr	PGC1a hep suppr
CCOCCn1c(CN(Cc2ccccc2)Cc2ccccc2)nc2c1c(=O)[nH]c(=O)n2C	u	n	n	n
COc1ccc(C(CNC(=O)c2cccc(N(C)C)c2)N2CCCC2)cc1 (stereo unspecified)	n	n	n	n
C[C@H]1CN([C@@H](C)CO)C(=O)c2cccc(NC(=O)c3cnccn3)c2O[C@H]1CN(C)Cc1ccc(C(=O)Nc2ccccc2N)cc1	203	n	n	n
COc1ccc(S(=O)(=O)NNC(=O)c2csc(-n3nc(C)cc3C(F)(F)F)n2)cc1	n	n	n	n
O=C(CCl)N=c1sccn1Cc1ccccc1Cl	n	x	x	x
O=C(C[C@H]1CC[C@H]2[C@@H](COC[C@@H](O)CN2C(=O)c2cc(Cl)cc(Cl)c2)O1)N1CCc2ccccc2C1	u	n	n	n
Cc1cc(C(=O)CSc2nnc(-c3ccccc3)o2)c(C)n1CC1COc2ccccc2O1 (stereo unspecified)	n	x	x	x
CCc1nc(N)nc(N)c1-c1ccc(Cl)cc1	n	x	x	x
COCCCNC(=O)c1cc(=O)n(Cc2ccc(Cl)cc2)c2ccccc12	n	x	x	x
COc1ccc(S(=O)(=O)N(C)CC(=O)Nc2cccc(C(C)=O)c2)cc1Cl	u	n	n	u
